Activity calls are given as the source filed them. The rule behind the calls is not given here.

Series [1] concerns the target L-lactate dehydrogenase B chain (Sus scrofa) (UniProt P00336). As to the kind of experiment: Inhibition of oxamate binding to porcine heart LDH assessed as emission maximum at 1000 uM using pyruvate as substrate and NADH as cofactor measured after 2 hrs by fluorescence spectra analysis (reference value: 452.9 +/- 0.3 nanometer).
For series [2] the target is unchanged. The experiment in a line: Inhibition of oxamate binding to porcine heart LDH assessed as relative fluorescence intensity at 1000 uM using pyruvate as substrate and NADH as cofactor measured after 2 hrs by fluorescence spectra analysis (reference value: 0.775 +/- 0.013 a.u.).
Series [3] has the same target. As to the kind of experiment: Binding affinity to porcine heart LDH at 2.14 mM measured every 2 mins for 10 mins by dynamic light scattering analysis. Put shortly:
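DLS on filtered samples of 80 μN phLDH, 4 μM NADH and 2.14 mM inhibitor in 100 mM sodium phosphate pH 7.2 at room temperature. Autocorrelation functions and particle size distributions collected every 2 min for 10 min.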

The target is the same in series [4]. The experiment in a line: Inhibition of porcine heart LDH assessed as enzymatic hydride transfer lifetime using pyruvate as substrate and NADH as cofactor measured after 2 hrs by stopped flow spectrometric analysis (reference value: 3.73 +/- 0.0901 ms).
Series [5] shares this target. As to the kind of experiment: Inhibition of oxamate binding to porcine heart LDH assessed as relative fluorescence intensity at 961 uM using pyruvate as substrate and NADH as cofactor measured after 2 hrs by fluorescence spectra analysis (reference value: 0.775 +/- 0.013 a.u.).
Series [6] shares this target. The experiment in a line: Inhibition of oxamate binding to porcine heart LDH assessed as emission maximum at 6 uM using pyruvate as substrate and NADH as cofactor measured after 2 hrs by fluorescence spectra analysis (reference value: 452.9 +/- 0.36 nanometer).
The target is the same in series [7]. The experiment in a line: Inhibition of oxamate binding to porcine heart LDH assessed as emission maximum at 35 uM using pyruvate as substrate and NADH as cofactor measured after 2 hrs by fluorescence spectra analysis (reference value: 452.9 +/- 0.3 nanometer).
The target is the same in series [8]. The experiment in a line: Inhibition of oxamate binding to porcine heart LDH assessed as relative fluorescence intensity at 35 uM using pyruvate as substrate and NADH as cofactor measured after 2 hrs by fluorescence spectra analysis (reference value: 0.775 +/- 0.013 a.u.).
Series [9] has the same target. The experiment in a line: Inhibition of oxamate binding to porcine heart LDH assessed as emission maximum at 961 uM using pyruvate as substrate and NADH as cofactor measured after 2 hrs by fluorescence spectra analysis (reference value: 452.9 +/- 0.3 nanometer).
For series [10] the target is unchanged. The experiment in a line: Inhibition of oxamate binding to porcine heart LDH assessed as relative fluorescence intensity at 6 uM using pyruvate as substrate and NADH as cofactor measured after 2 hrs by fluorescence spectra analysis (reference value: 0.775 +/- 0.013 a.u.).
For series [11] the target is unchanged. The experiment in a line: Activation of porcine heart LDH at 1 mM using pyruvate as substrate and NADH as cofactor measured after 2 hrs by stopped-flow spectrometric method relative to control. Summed up:
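Pig heart LDH buffer-exchanged into 100 mM sodium phosphate pH 7.2, then preincubated 2 h at 4 °C with inhibitor. Final: 5 nN enzyme, 100 μM NADH, 300 μM sodium pyruvate, 37 °C. Stopped-flow mixing of enzyme:NADH:inhibitor with pyruvate, NADH loss read at 340 nm. Initial rates are linear fits averaged over five shots and expressed relative to uninhibited enzyme.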

Series [12] deals with NC(=O)c1cc(O)cc(O)c1. As to the kind of experiment: (§1) Mixed inhibition of porcine heart LDH assessed as apparent Km for substrate at 100 uM using pyruvate as substrate and NADH as cofactor measured after 2 hrs by Michaelis-Menten plot analysis (reference value: 73 +/- 10 uM). As to conditions: Sus scrofa.
The subject of series [13] is CC(=O)Nc1cccc(O)c1. Described as §1. As to conditions: Sus scrofa.
The subject of series [14] is CC(=O)Nc1cccc(O)c1. The experiment in a line: Non-competitive inhibition of porcine heart LDH assessed as Kcat for cofactor at 50 uM using pyruvate as substrate and NADH as cofactor measured after 2 hrs by Michaelis-Menten plot analysis (reference value: 221 +/- 10 /sec). As to conditions: Sus scrofa.
Series [15] deals with NC(=O)c1cc(O)cc(O)c1. As to the kind of experiment: (§2) Mixed inhibition of porcine heart LDH assessed as apparent Km for substrate at 300 uM using pyruvate as substrate and NADH as cofactor measured after 2 hrs by Michaelis-Menten plot analysis (reference value: 73 +/- 10 uM). As to conditions: Sus scrofa.
The test system of series [16] is CC(=O)Nc1cccc(O)c1. The description is as §2. As to conditions: Sus scrofa.
Series [17] deals with CC(=O)Nc1cccc(O)c1. As to the kind of experiment: Mixed inhibition of porcine heart LDH assessed as substrate Kcat at 10 uM using pyruvate as substrate and NADH as cofactor measured after 2 hrs by Michaelis-Menten plot analysis (reference value: 232 +/- 13 /sec). Particulars: Sus scrofa.
The test system of series [18] is NC(=O)c1cc(O)cc(O)c1. The experiment in a line: Mixed inhibition of porcine heart LDH assessed as substrate Kcat at 10 uM using pyruvate as substrate and NADH as cofactor measured after 2 hrs by Michaelis-Menten plot analysis (reference value: 319 +/- 8 /sec). Particulars: Sus scrofa.
For series [19], the system named is CC(=O)Nc1cccc(O)c1. As to the kind of experiment: Non-competitive inhibition of porcine heart LDH assessed as Kcat for cofactor at 300 uM using pyruvate as substrate and NADH as cofactor measured after 2 hrs by Michaelis-Menten plot analysis (reference value: 221 +/- 10 /sec). As to conditions: Sus scrofa.
Series [20] concerns NC(=O)c1cc(O)cc(O)c1. The experiment in a line: (§3) Mixed inhibition of porcine heart LDH assessed as apparent Km for substrate at 10 uM using pyruvate as substrate and NADH as cofactor measured after 2 hrs by Michaelis-Menten plot analysis (reference value: 73 +/- 10 uM). As to conditions: Sus scrofa.
Series [21] relates to CC(=O)Nc1cccc(O)c1. The series is described as §3. As to conditions: Sus scrofa.
Series [22] deals with CC(=O)Nc1cccc(O)c1. As to the kind of experiment: Non-competitive inhibition of porcine heart LDH assessed as apparent Km for cofactor at 300 uM using pyruvate as substrate and NADH as cofactor measured after 2 hrs by Michaelis-Menten plot analysis (reference value: 8 +/- 2 uM). Particulars: Sus scrofa.
The test system of series [23] is CC(=O)Nc1cccc(O)c1. As to the kind of experiment: Mixed inhibition of porcine heart LDH assessed as substrate Kcat at 300 uM using pyruvate as substrate and NADH as cofactor measured after 2 hrs by Michaelis-Menten plot analysis (reference value: 232 +/- 13 /sec). Particulars: Sus scrofa.
For series [24], the system named is CC(=O)Nc1cccc(O)c1. As to the kind of experiment: Mixed inhibition of porcine heart LDH assessed as substrate Kcat at 50 uM using pyruvate as substrate and NADH as cofactor measured after 2 hrs by Michaelis-Menten plot analysis (reference value: 232 +/- 13 /sec). As to conditions: Sus scrofa.
In series [25] the test system is NC(=O)c1cc(O)cc(O)c1. The experiment in a line: Mixed inhibition of porcine heart LDH assessed as substrate Kcat at 50 uM using pyruvate as substrate and NADH as cofactor measured after 2 hrs by Michaelis-Menten plot analysis (reference value: 319 +/- 8 /sec). As to conditions: Sus scrofa.
Series [26] has as its system NC(=O)c1cc(O)cc(O)c1. The experiment in a line: (§4) Mixed inhibition of porcine heart LDH assessed as apparent Km for substrate at 25 uM using pyruvate as substrate and NADH as cofactor measured after 2 hrs by Michaelis-Menten plot analysis (reference value: 73 +/- 10 uM). Particulars: Sus scrofa.
Series [27] deals with CC(=O)Nc1cccc(O)c1. Described as §4. As to conditions: Sus scrofa.
For series [28], the system named is CC(=O)Nc1cccc(O)c1. The experiment in a line: Mixed inhibition of porcine heart LDH assessed as substrate Kcat at 100 uM using pyruvate as substrate and NADH as cofactor measured after 2 hrs by Michaelis-Menten plot analysis (reference value: 232 +/- 13 /sec). Particulars: Sus scrofa.
Series [29] has as its system NC(=O)c1cc(O)cc(O)c1. As to the kind of experiment: Mixed inhibition of porcine heart LDH assessed as substrate Kcat at 25 uM using pyruvate as substrate and NADH as cofactor measured after 2 hrs by Michaelis-Menten plot analysis (reference value: 319 +/- 8 /sec). Particulars: Sus scrofa.
Series [30] deals with NC(=O)c1cc(O)cc(O)c1. As to the kind of experiment: (§5) Mixed inhibition of porcine heart LDH assessed as apparent Km for substrate at 50 uM using pyruvate as substrate and NADH as cofactor measured after 2 hrs by Michaelis-Menten plot analysis (reference value: 73 +/- 10 uM). As to conditions: Sus scrofa.
Series [31] concerns CC(=O)Nc1cccc(O)c1. The series is described as §5. As to conditions: Sus scrofa.
The test system of series [32] is CC(=O)Nc1cccc(O)c1. As to the kind of experiment: Mixed inhibition of porcine heart LDH assessed as substrate Kcat at 25 uM using pyruvate as substrate and NADH as cofactor measured after 2 hrs by Michaelis-Menten plot analysis (reference value: 232 +/- 13 /sec). As to conditions: Sus scrofa.
Series [33] concerns NC(=O)c1cc(O)cc(O)c1. The experiment in a line: Mixed inhibition of porcine heart LDH assessed as substrate Kcat at 300 uM using pyruvate as substrate and NADH as cofactor measured after 2 hrs by Michaelis-Menten plot analysis (reference value: 319 +/- 8 /sec). Particulars: Sus scrofa.
For series [34], the system named is NC(=O)c1cc(O)cc(O)c1. As to the kind of experiment: Mixed inhibition of porcine heart LDH assessed as substrate Kcat at 100 uM using pyruvate as substrate and NADH as cofactor measured after 2 hrs by Michaelis-Menten plot analysis (reference value: 319 +/- 8 /sec). Particulars: Sus scrofa.
Series [35] deals with CC(=O)Nc1cccc(O)c1. As to the kind of experiment: Non-competitive inhibition of porcine heart LDH assessed as apparent Km for cofactor at 50 uM using pyruvate as substrate and NADH as cofactor measured after 2 hrs by Michaelis-Menten plot analysis (reference value: 8 +/- 2 uM). Particulars: Sus scrofa.

Sequence of L-lactate dehydrogenase B chain (Sus scrofa), P00336 (P00336 whole entry): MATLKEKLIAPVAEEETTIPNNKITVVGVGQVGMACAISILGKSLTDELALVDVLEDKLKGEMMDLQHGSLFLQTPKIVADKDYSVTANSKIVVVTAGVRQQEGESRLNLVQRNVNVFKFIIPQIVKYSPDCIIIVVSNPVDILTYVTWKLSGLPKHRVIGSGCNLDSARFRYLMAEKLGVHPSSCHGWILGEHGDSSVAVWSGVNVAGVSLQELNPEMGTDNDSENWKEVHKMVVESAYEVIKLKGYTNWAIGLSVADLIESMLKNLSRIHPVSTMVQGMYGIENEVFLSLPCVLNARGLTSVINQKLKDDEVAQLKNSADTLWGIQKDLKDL
Sequence of L-lactate dehydrogenase B chain (Sus scrofa) (P00336 whole entry): as above

As to `CC(=O)Nc1cccc(O)c1`, the Activity in series [1] came out at 449 nm. Further, in [2], the RFU was determined as 0.793 a.u. The result in series [3] was Active. Besides, the TIME in series [4] was 1.09e-06 h.
Consider `CC(=O)Nc1ccccc1`, for which, in series [3], the result was Active.
Take `NC(=O)c1cc(O)cc(O)c1`: the RFU was 0.773 a.u in [5], 0.759 a.u in series [8] and 0.764 a.u in series [10]. Besides, the Activity in series [6] worked out at 453 nm; in [7], 453 nm; in series [9] it was 455 nm. Also, the outcome in series [3] was Active.
As to `N[C@@H](Cc1c[nH]c2ccccc12)C(=O)O`, in series [11], the Activity was below 24%.
As to “L-lactate dehydrogenase B chain (Sus scrofa), P00336”, the Km came to 116 µM in the series on NC(=O)c1cc(O)cc(O)c1 [12]; 163 µM with CC(=O)Nc1cccc(O)c1 [13]; 111 µM with NC(=O)c1cc(O)cc(O)c1 [15]; 133 µM in the series on CC(=O)Nc1cccc(O)c1 [16]; 87 µM with NC(=O)c1cc(O)cc(O)c1 [20]; 98 µM in the series with CC(=O)Nc1cccc(O)c1 [21]. Besides, the Michaelis constant (Km) worked out at 7 µM in the series with CC(=O)Nc1cccc(O)c1 [22]; 90 µM in the series with NC(=O)c1cc(O)cc(O)c1 [26]; 98 µM in the series on CC(=O)Nc1cccc(O)c1 [27]; 102 µM in the series with NC(=O)c1cc(O)cc(O)c1 [30]; 155 µM with CC(=O)Nc1cccc(O)c1 [31]; 7 µM in the series on CC(=O)Nc1cccc(O)c1 [35]. Besides, the kcat with CC(=O)Nc1cccc(O)c1 [14] was found to be 190 s⁻¹; with CC(=O)Nc1cccc(O)c1 [17] it was 211 s⁻¹; with NC(=O)c1cc(O)cc(O)c1 [18], 281 s⁻¹; in the series with CC(=O)Nc1cccc(O)c1 [19], 191 s⁻¹; with CC(=O)Nc1cccc(O)c1 [23], 132 s⁻¹; with CC(=O)Nc1cccc(O)c1 [24] it was 175 s⁻¹. The kcat in the series on NC(=O)c1cc(O)cc(O)c1 [25] came out at 242 s⁻¹; in the series on CC(=O)Nc1cccc(O)c1 [28], 211 s⁻¹; in the series on NC(=O)c1cc(O)cc(O)c1 [29] it was 229 s⁻¹; in the series with CC(=O)Nc1cccc(O)c1 [32], 190 s⁻¹; with NC(=O)c1cc(O)cc(O)c1 [33] it was 176 s⁻¹; with NC(=O)c1cc(O)cc(O)c1 [34] it was 216 s⁻¹.

The Km is the substrate concentration at which the rate is half of its maximum. In general, kcat refers to the maximal rate divided by the concentration of active sites.

The values above are taken from ChEMBL document CHEMBL4257555, “Small molecule cores demonstrate non-competitive inhibition of lactate dehydrogenase” (Medchemcomm, 2018).
